From ChEMBL document CHEMBL1148342, “Synthesis, X-ray crystal structures, stabilities, and in vitro cytotoxic activities of new heteroarylacrylonitriles” (J Med Chem, 2004)

Assays:
RT-4 = test: Growth inhibition against human RT-4 cell lines; format: functional, cell-based; conditions: Homo sapiens, RT-4
Method in brief: (§1)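 Cells were grown in RPMI-1640 with 2 g/L NaHCO3 and 10% FCS at 37 °C in 5% CO2, seeded at 1000 cells/well, and dosed 24 h later at five geometric dilutions for 96 h of continuous exposure. Cells were then glutaraldehyde-fixed and stained with crystal violet, with OD read at 570 nm. IC50 was taken from the dose–response data.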

TERT-RPE1 = test: Compound was tested for growth inhibition against human h-TERTRPE1 cell lines; format: functional, cell-based; conditions: Homo sapiens, RPE-1
Method in brief: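 The noncancerous hTERT-immortalized epithelial line h-TERT-RPE1 was grown in DMEM/F-12 with 2 g/L NaHCO3 and 10% FCS (37 °C, 5% CO2) and seeded at 1000 cells/well. Substance was added 24 h later at five geometric dilutions for 96 h continuously. The read-out was crystal violet staining after glutaraldehyde fixation, OD 570 nm, with IC50 from dose–response.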

5637 [1] = test: Cytotoxic activity against human 5637 cell line at 20 uM expressed as percent growth value; format: functional
Method in brief: (§2)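 Cells in RPMI-1640 with 10% FCS were seeded (1000 cells/well; KYSE-510 500, LCLC-103H 250), then exposed 24 h later for 96 h. Read-out was crystal violet staining of glutaraldehyde-fixed cells at OD 570 nm. Growth (%) = (OD treated − OD at drug addition)/(OD control − OD at drug addition) × 100.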

SISO [2] = test: Cytotoxic activity against human SISO cell line at 20 uM; format: functional; method in brief: as §2
KYSE-70 cell line [3] = test: Cytotoxic activity against human KYSE-70 cell line at 20 uM expressed as percent growth value; format: functional; method in brief: as §2
LCLC-103H cell line = test: Growth inhibition against human LCLC-103H cell lines; format: functional, cell-based; conditions: Homo sapiens, LCLC-103H
Method in brief: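 LCLC-103H cells were grown in RPMI-1640 with 2 g/L NaHCO3 and 10% FCS (5% CO2, 37 °C) and plated at 250 cells/well. After 24 h, five geometric dilutions were applied continuously for 96 h. Fixation was with glutaraldehyde, followed by crystal violet staining and OD at 570 nm. IC50 came from the dose–response curves.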

5637 [4] = test: Growth inhibition against human 5637 cell lines; format: functional, cell-based; conditions: Homo sapiens; method in brief: as §1
MCF7 = test: Growth inhibition against human MCF-7 cell lines; format: functional, cell-based; conditions: Homo sapiens, MCF7
Method in brief: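 MCF-7 was cultured in RPMI-1640 with 2 g/L NaHCO3, 10% FCS, 1 mM pyruvate, MEM salts and amino acids. Plating was 1000 cells/well, then after 24 h, 96 h of continuous exposure at five geometric dilutions. Crystal violet staining of glutaraldehyde-fixed cells was read at 570 nm, and IC50 was derived from the dose–response data.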

DAN-G = test: Growth inhibition against human DAN-G cell lines; format: functional, cell-based; conditions: Homo sapiens, DAN-G; method in brief: as §1
SISO [5] = test: Growth inhibition against human SISO cell lines; format: functional, cell-based; conditions: Homo sapiens, SISO; method in brief: as §1
KYSE-70 cell line [6] = test: Growth inhibition against human KYSE-70 cell lines; format: functional, cell-based; conditions: Homo sapiens, KYSE-70; method in brief: as §1

IC50 (MCF7) [µM]	Structure (SMILES)	IC50 (RT-4) [µM]	IC50 (TERT-RPE1) [µM]	Activity 5637 [1]	Activity (SISO [2])	Activity (KYSE-70 cell line [3])	IC50 (LCLC-103H cell line) [µM]	IC50 5637 [4] [µM]	IC50 (DAN-G) [µM]	IC50 (SISO [5]) [µM]	IC50 (KYSE-70 cell line [6]) [µM]
–	O=[N+]([O-])c1ccc(/C=C/c2nc3ccccc3[nH]2)s1	0.89	0.21	0	-1.8	0.7	0.56	0.27	–	–	–
16.4	N#C/C(=C\c1cccc([N+](=O)[O-])c1)c1nc2ccccc2[nH]1	7.68	–	14.4	54.2	55.4	1.13	15.2	15.8	30.9	22.5
